Screening data from PubChem.
CCR6 antagonist: blocks CCL20-driven beta-arrestin recruitment at human CCR6; CHO-K1 CCR6 PathHunter beta-arrestin, luminescence, CCL20-stimulated; actives 0.49% (n = 340,000); inhibition, % at 20 µM;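 active = compounds whose inhibition of the agonist-driven luminescence signal at 20 µM reaches about 50%, limit read from the data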;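 also: cells stimulated with CCL20 at 14 nM final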
Target sequence (P51684 whole entry, looked up): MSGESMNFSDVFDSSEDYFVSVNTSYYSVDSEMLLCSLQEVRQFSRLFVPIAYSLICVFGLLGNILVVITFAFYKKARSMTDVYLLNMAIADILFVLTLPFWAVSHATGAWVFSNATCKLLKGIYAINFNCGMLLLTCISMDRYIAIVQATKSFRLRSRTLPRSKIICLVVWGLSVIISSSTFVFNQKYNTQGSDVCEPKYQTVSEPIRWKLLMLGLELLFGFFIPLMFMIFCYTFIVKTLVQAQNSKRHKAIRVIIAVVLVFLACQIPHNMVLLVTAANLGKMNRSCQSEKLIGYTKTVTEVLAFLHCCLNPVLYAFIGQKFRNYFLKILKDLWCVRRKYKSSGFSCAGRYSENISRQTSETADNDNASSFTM
APJ ag: agonists of human APJ apelin receptor; CHO-K1 APJ PathHunter beta-arrestin, luminescence; 0% DMSO wells, 100% apelin; activation, % at 20 µM; actives 0.11% (n = 330,000); AID 2520;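 active = activation more than six SD over the plate average, tested at 20 µM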
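system = engineered CHO-K1 APJ arrestin reporter cells | input = 1000 cells per well | timing = overnight seeding, 90 min compound at 25 °C, 1 h detection | measured by = enzyme-fragment complementation luminescence | read-out = beta-arrestin recruitment to APJ as agonist activity, luminescent signal | control set = negative DMSO alone, positive Apelin-13 at 10 nM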
APJ antagonist: antagonists of human APJ apelin receptor; P35414; CHO-K1 APJ beta-arrestin complementation, luminescence; inhibition, % at 20 µM; actives 0.32% (n = 330,000); AID 2521;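 active = inhibition above about 40% at 20 µM, limit read from the data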;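 also: cells challenged with 10 nM apelin-13 agonist together with compound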
CXCR6 inh: CXCR6 (human) receptor inhibition; CHO-K1 PathHunter CXCR6 beta-arrestin, luminescence; inhibition, % at 20 µM; actives 0.36% (n = 360,000); in the data active = inhibition above about 34%, passing the limit was not always enough;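 also: antagonist mode with CXCL16 agonist at 10 nM final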
NTR1 agonist: NTR1 (human) agonism; AID 493036; actives 0.17% (n = 330,000); NTR1-U2OS beta-arrestin-GFP spot imaging, agonist mode; activation, % at 20 µM;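 active = activation at or above 40% of the spot to cytoplasm intensity ratio, with at least 20 cells analyzed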
HTR2A ag: mouse HTR2A agonism via beta-arrestin recruitment. P35363. CHO-K1 mHTR2A beta-arrestin complementation, luminescence; percent of 30 µM serotonin response. activation, % at 7.6 µM. actives 0.66% (n = 360,000);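 active = activation above a run cutoff, the mean activation of all tested compounds plus 3 SD, cut at about 14% in these data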
APJ antag confirm: confirmation of human APJ apelin receptor antagonists. inhibition, % at 20 µM. APJ beta-arrestin recruitment, luminescence, antagonist mode. shares compounds with APJ antagonist. actives 66% (n = 950). AID 2766; in the data active = inhibition above about 50%
Large screens that a line does not name were inactive (follow-up assays come after a bar, where shown). A selection: hits, their analogues and other compounds. The true share with any hit is near 1.5%.

O=c1c2cc([N+](=O)[O-])cc([N+](=O)[O-])c2[nH]n1-c1ccccc1	CCR6 antagonist 56.2, APJ antagonist 40.5 | APJ antag confirm 75.5
Cc1ccc(NC(=O)Nc2ccc3c(c2)OCO3)c(Br)c1	APJ antagonist 41 | APJ antag confirm inactive
NC(=O)C1CCCN(C(=O)c2ccc(NC(=O)c3cccs3)cc2)C1 (centres undefined)	none
CC[N+](CC)(CC#Cc1ccccc1)CC(=O)c1ccc(Cl)cc1	CCR6 antagonist 69, APJ antagonist 77 | APJ antag confirm inactive
Cc1ccc(S(C)(=O)=O)cc1C(=O)NC(C)C1CC2CCC1C2 (centres undefined)	none
CC(=O)Nc1cc(C(=O)OCC(=O)c2ccc(Cl)cc2Cl)ccc1C	APJ antagonist 52 | APJ antag confirm inactive
COc1ccc(C(=O)N2CCCC(c3cc(C(=O)NCc4ccc(F)cc4)no3)C2)cc1 (centres undefined)	none (no result: CCR6 antagonist, APJ ag, APJ antagonist, NTR1 agonist)
CCS(=O)(=O)c1ncc(Cl)c(C(=O)Nc2ccc(C)cc2)n1	none
COc1cccc(NC(=S)N/N=C2\CC3CCC2(C)C3(C)C)c1 (centres undefined)	CCR6 antagonist 55, APJ antagonist 41 | APJ antag confirm 79
CN1CCCN(C(=O)c2cccc3ccccc23)CC1	none
Cc1ccc(NC(=O)c2cc(=O)[nH]c3ccccc23)cc1C	none
CCOc1cc(/C=C2\SC(=O)N(CC(=O)Nc3ccccc3F)C2=O)cc([N+](=O)[O-])c1O	APJ antagonist 54 | APJ antag confirm 79
Cc1c(Cl)cccc1NC(=S)NNc1ncc(C(F)(F)F)cc1Cl	CCR6 antagonist 87.1, APJ antagonist 71.7, CXCR6 inh 52.7 | APJ antag confirm 117.0
O=C(OC1CCOC1=O)c1ccc(Cl)c(S(=O)(=O)N2CCOCC2)c1 (centres undefined)	none
CCOC(=O)C1CCCN(c2c(NCCN(CC)c3ccccc3)c(=O)c2=O)C1 (centres undefined)	APJ antagonist 40.4 | APJ antag confirm inactive
COC(=O)c1ccc(N2NC(=O)/C(=C/c3cc(OC)c(O)c(OC)c3)C2=O)cc1	APJ antagonist 45 | APJ antag confirm inactive
Cc1ccc(C)c(NCC(=O)c2ccc(Cl)cc2)c1	CCR6 antagonist 60.1, APJ antagonist 72.9 | APJ antag confirm 87.9
Oc1c(N=Nc2ccccn2)ccc2ccccc12	CCR6 antagonist 50, APJ antagonist 68 | APJ antag confirm 113
O=C(CNc1ccccc1C(=O)O)c1ccccc1	CCR6 antagonist 79.1, APJ antagonist 41.1, CXCR6 inh 68.2 | APJ antag confirm 149.4
O=C(CCC(=O)Nc1ccc(Br)cc1)N/N=C/c1cc([N+](=O)[O-])ccc1O	CCR6 antagonist 65, APJ antagonist 42 | APJ antag confirm inactive
NC(=NCc1ccco1)NC(=O)c1ccccc1	none
O=C1Nc2ccccc2C1Cc1ccccc1 (centres undefined)	none
CCOC(=O)C1=C(C)N=c2s/c(=C/c3cccc([N+](=O)[O-])c3O)c(=O)n2C1c1cc(OC)c(OC)c(OC)c1 (centres undefined)	CCR6 antagonist 54.7, APJ antagonist 40.4 | APJ antag confirm 90.1
O=C(O)c1cccc(Nc2ccc([N+](=O)[O-])c3nonc23)c1	CCR6 antagonist 57.5, APJ antagonist 41.4 | APJ antag confirm 78.0
CC12CCC(C/C1=N/NC(=O)Nc1ccccc1)C2(C)C (centres undefined)	none
O=C(Cn1ccc(C(F)(F)F)n1)NNC(=O)c1cccnc1	none
Cc1cccc(C)c1-c1ccc(CN2C(CC(C)C)C(=O)N(Cc3cn(CC4CCCCC4)nn3)CCS2(=O)=O)cc1 (centres undefined)	none (no result: APJ ag, APJ antagonist, NTR1 agonist)
CN1CCc2cc(Cl)c(O)cc2[C@@H](c2ccccc2)C1	none (no result: APJ ag, APJ antagonist)
CCOCCOC(=O)C1=C(C)NC2=C(C(=O)CC(c3cccs3)C2)C1c1ccsc1 (centres undefined)	APJ antagonist 45 | APJ antag confirm 57
O=C(NCCOCc1ccccc1)C(c1ccccc1)c1ccccc1	none
Cc1nc2ccccc2nc1OCc1ccc([N+](=O)[O-])cc1	none
O=C1CCC(C(=O)O)N1 (centres undefined)	none
N/C(=N\OC(=O)c1ccc2ccccc2c1)c1cccc([N+](=O)[O-])c1	none
COc1ccccc1C1(CC(=O)N2CCCCC2)CCOC(C(C)C)C1 (centres undefined)	none
COc1cccc(-c2nc(CS(=O)CC(=O)NC3CCCCC3)c(C)o2)c1 (centres undefined)	none
O=c1cc2oc3cc(O)c(O)cc3c(-c3ccccc3[N+](=O)[O-])c-2cc1O	CCR6 antagonist 78, APJ antagonist 61, CXCR6 inh 58 | APJ antag confirm 105
Cc1ccc(S(=O)(=O)Nc2ccc(-c3csc(-c4ccccc4)n3)cc2)cc1	none
Cc1cnc(C(=O)OCC(=O)Nc2ccccc2[N+](=O)[O-])cn1	none
Cn1c(=O)[nH]c(=O)c2c1nc(N1CCNCC1)n2Cc1cccc2ccccc12	CCR6 antagonist 54, APJ antagonist 41, CXCR6 inh 45 | APJ antag confirm 92
CCCOc1ccc(F)cc1-c1cc(C(=O)NCCOC)[nH]n1	none (no result: CCR6 antagonist, APJ ag, APJ antagonist, NTR1 agonist)
CC(C)C(=O)Nc1cccc(C(=O)OCC(=O)c2ccc(Cl)cc2Cl)c1	APJ antagonist 49 | APJ antag confirm 50
CCOC(=O)C1=C(C)N=c2s/c(=C/c3cccc([N+](=O)[O-])c3O)c(=O)n2C1c1ccccc1 (centres undefined)	CCR6 antagonist 70.8, APJ antagonist 49.5 | APJ antag confirm 98.7
CCOC(=O)c1cccnc1SCC(=O)NC(C)CC (centres undefined)	none
CN(C)c1ccc(NC(=O)Cc2ccccc2)c2ccccc12	none
Cc1ccc(C(=O)C(C)OC(=O)Cn2cnc3c2c(=O)n(C)c(=O)n3C)cc1 (centres undefined)	none
COc1ccc(CCNC(=O)COC(=O)Cc2cccc3ccccc23)cc1	none
Cc1[nH]n(-c2ccccc2)c(=O)c1C(c1ccc(O)c([N+](=O)[O-])c1)c1c(C)[nH]n(-c2ccccc2)c1=O	APJ antagonist 40 | APJ antag confirm inactive
COc1cc(/C=N/NS(=O)(=O)c2ccc(C)c([N+](=O)[O-])c2)cc([N+](=O)[O-])c1O	APJ antagonist 50 | APJ antag confirm 60
C=CCn1c(=O)/c(=C2/Sc3cc(OC)ccc3N2C)s/c1=C1\C(=O)N(CC)C(=S)N1C	APJ antagonist 49.8 (no result: CCR6 antagonist, CXCR6 inh, HTR2A ag) | APJ antag confirm 75.8
CCCOc1nc2c(c(=O)n(C)c(=O)n2C)n1Cc1cccc2ccccc12	none
Cc1cc(C)cc(NC(=S)Nc2cccc3cnccc23)c1	none
Oc1ccccc1C1=NN(c2ccccc2)C(c2ccc(F)cc2)C1 (centres undefined)	none
